In ChEMBL document CHEMBL1146456, “Africane-type sesquiterpenoids from the Argentine liverwort Porella swartziana and their antibacterial activity” (J Nat Prod, 2004):
Activity calls are given as the source filed them. The calls are words filed in the database; no cut-off is given here.

How the values were obtained:
Staphylococcus aureus [1] = experiment: Antibacterial activity against Staphylococcus aureus ATCC 6538 P at below 625 ug/mL after 24 hrs by broth microdilution method; format: functional, organism-based
In short: (§1)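 Broth microdilution in LAPTg medium (pH 6.8). Inoculum set to 0.5 McFarland (10⁸ CFU/mL), then diluted to 10⁵ CFU/mL and confirmed by plate counts. Added to 0.1 mL broth containing compound over 5000 to 156.2 µg/mL, with DMSO as solvent. Incubated 24 h at 37 °C. MIC taken as the lowest concentration with no visible growth.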

Staphylococcus aureus [2] = experiment: Antibacterial activity against Staphylococcus aureus F7 at below 625 ug/mL after 24 hrs by broth microdilution method; format: functional, organism-based; in short: as §1

SMILES | Activity (Staphylococcus aureus [1]) | Activity (Staphylococcus aureus [2])
C[C@H]1C(=O)C=C2[C@H]1CC(C)(C)C[C@H]1C[C@@]21C | inactive | inactive
C[C@@H]1OC(=O)C2=C1CC(C)(C)C[C@H]1C[C@@]21C | inactive | inactive
CC1(C)C[C@H]2C[C@@]2(C)C2=CC(=O)[C@@]3(C)O[C@@]23C1 | inactive | inactive
CC1(C)CC2=C(C(=O)O[C@]2(C)O)[C@]2(C)C[C@@H]2C1 | inactive | inactive
CC1(C)C[C@H]2C[C@@]2(C)C2=CC(=O)[C@@](C)(O)[C@@H]2C1 | inactive | inactive
CC1(C)S[C@@H]2[C@H](NC(=O)Cc3ccccc3)C(=O)N2[C@H]1C(=O)O | Active | Active
COC(=O)CC1=C(C(C)=O)CC(C)(C)C[C@H]2C[C@@]12C | inactive | inactive
Cc1oc(=O)cc2c1CC(C)(C)C[C@H]1C[C@@]21C | inactive | inactive
CC1(C)C=C2C(=CC(=O)[C@@]2(C)O)[C@]2(C)C[C@@H]2C1 | inactive | inactive
